Experimental data as given in ChEMBL document CHEMBL1124233, “Clofazimine analogues active against a clofazimine-resistant organism” (J Med Chem, 1988).

Experiments:
Format in all cases: functional, organism-based
[1] = tested on: Mycolicibacterium smegmatis; test: 100% inhibition of growth of clofazimine resistant Mycobacterium smegmatis 607 strain in vitro
How it was run: (§1)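 Strain: 20× step-up clofazimine-resistant mutant of M. smegmatis ATCC607. 10^5 viable cells inoculated into modified Kirchner's medium with 0.5% Tween 80. Drugs were added in DMSO (2% final in all tubes). Roller tubes were incubated at 37 °C for 72 h. Growth was read as optical transmission in a spectrophotometer.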

[2] = tested on: Mycolicibacterium smegmatis; test: Concentration for 100% inhibition of growth of dapsone sensitive Mycobacterium smegmatis 607 strain in vitro
How it was run: (§2)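 M. smegmatis ATCC607-derived strains (one of three used, including a dapsone-sensitive one) were grown in modified Kirchner's medium with 0.5% Tween 80, inoculated with 10^5 viable cells. Drugs were added in DMSO (2% final). Roller tubes were incubated at 37 °C for 72 h. Growth was read as spectrophotometric transmission.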

[3] = tested on: Mycolicibacterium smegmatis; test: 100% inhibition of growth of rifampicin resistant Mycobacterium smegmatis 607 strain in vitro; how it was run: as §2
[4] = tested on: Mycolicibacterium smegmatis; test: Concentration for complete inhibition of growth against clofazimine resistant Mycobacterium smegmatis 607 strain in vitro; Precipitation; how it was run: as §1
[5] = tested on: Mycolicibacterium smegmatis; test: Concentration for complete inhibition of growth against rifampicin resistant Mycobacterium smegmatis 607 strain in vitro; Precipitation; how it was run: as §2

SMILES	Concentration [1] [µg/mL]	Concentration [2] [µg/mL]	Concentration [3] [µg/mL]	Concentration [4] [µg/mL]	Concentration [5] [µg/mL]
COC(C/N=c1\cc2n(-c3ccc(Cl)cc3)c3ccccc3nc-2cc1Nc1ccc(Cl)cc1)OC	60	4	5		
OCCC/N=c1\cc2n(-c3ccccc3)c3ccccc3nc-2cc1Nc1ccccc1	20	4	8		
c1ccc(Nc2cc3nc4ccccc4n(-c4ccccc4)c-3c/c2=N\CCCN2CCCC2)cc1	0.6	0.2	0.2		
CCCC/N=c1\cc2n(-c3ccc(Cl)cc3)c3ccccc3nc-2cc1Nc1ccc(Cl)cc1	100	3	3		
OCC/N=c1\cc2n(-c3ccccc3)c3ccc(Cl)cc3nc-2cc1Nc1ccccc1	100	2	4		
O=C1CCCN1CC/N=c1\cc2n(-c3ccc(Cl)cc3)c3ccccc3nc-2cc1Nc1ccc(Cl)cc1	20	1	1.6		
N=c1cc2n(-c3ccc(Cl)cc3)c3ccccc3nc-2cc1Nc1ccc(Cl)cc1	40	3	3		
OCCNCC/N=c1\cc2n(-c3ccccc3)c3ccccc3nc-2cc1Nc1ccccc1	10	5	6		
OCCNCC/N=c1\cc2n(-c3ccc(Cl)cc3)c3ccccc3nc-2cc1Nc1ccc(Cl)cc1	20	8	8		
CCOc1ccc(Nc2cc3nc4ccccc4n(-c4ccc(OCC)cc4)c-3c/c2=N\CCN(CC)CC)cc1	5	1	1		
Clc1ccc(Nc2cc3nc4ccccc4n(-c4ccc(Cl)cc4)c-3c/c2=N\CCN2CCOCC2)cc1	20	1	1		
CCCC/N=c1\cc2n(-c3ccccc3)c3ccccc3nc-2cc1Nc1ccccc1	20	3	3		
CCN1CCCC1C/N=c1\cc2n(-c3ccc(Cl)cc3)c3ccccc3nc-2cc1Nc1ccc(Cl)cc1 (centres undefined)	10	1	1		
Cc1ccc(Nc2cc3nc4ccccc4n(-c4ccc(C)cc4)c-3c/c2=N\CC2CCNCC2)cc1	0.4	0.2	0.3		
c1ccc(Nc2cc3nc4ccccc4n(-c4ccccc4)c-3c/c2=N\CCN2CCNCC2)cc1	1	0.4	0.4		
O=C1CCCN1CCC/N=c1\cc2n(-c3ccc(Cl)cc3)c3ccccc3nc-2cc1Nc1ccc(Cl)cc1	20	2	2		
CCNCCC/N=c1\cc2n(-c3ccc(Cl)cc3)c3ccccc3nc-2cc1Nc1ccc(Cl)cc1	1	0.2	0.2		
NCCCC/N=c1\cc2n(-c3ccc(Cl)cc3)c3ccccc3nc-2cc1Nc1ccc(Cl)cc1	0.5	0.2	0.3		
OCCNCC/N=c1\cc2n(-c3ccccc3)c3ccc(Cl)cc3nc-2cc1Nc1ccccc1	20	5	10		
CC(C)C(C)/N=c1\cc2n(-c3ccc(Cl)cc3)c3ccccc3nc-2cc1Nc1ccc(Cl)cc1 (centres undefined)	30	3	4		
CC1(C)CC(/N=c2\cc3n(-c4ccc(Cl)cc4)c4ccccc4nc-3cc2Nc2ccc(Cl)cc2)CC(C)(C)N1	2	0.2	0.5		
CC(C/N=c1\cc2n(-c3ccc(Cl)cc3)c3ccccc3nc-2cc1Nc1ccc(Cl)cc1)N(C)C (centres undefined)	16	1.2	6		
CC(C)/N=c1\cc2n(-c3ccccc3)c3ccccc3nc-2cc1Nc1ccccc1	100	2	3		
OCCN(CCO)CCC/N=c1\cc2n(-c3ccc(Cl)cc3)c3ccccc3nc-2cc1Nc1ccc(Cl)cc1	3	0.6	1		

SMILES	Concentration [1] [µg/mL]	Concentration [2] [µg/mL]	Concentration [3] [µg/mL]	Concentration [4] [µg/mL]	Concentration [5] [µg/mL]
c1ccc(Nc2cc3nc4ccccc4n(-c4ccccc4)c-3c/c2=N\CCCN2CCOCC2)cc1	6	1	0.8		
CCOc1ccc(Nc2cc3nc4ccccc4n(-c4ccc(OCC)cc4)c-3c/c2=N\CCO)cc1	20	5	10		
CC1CCC(/N=c2\cc3n(-c4ccccc4)c4ccccc4nc-3cc2Nc2ccccc2)CC1 (centres undefined)	100	6	8		
c1ccc(Nc2cc3nc4ccccc4n(-c4ccccc4)c-3c/c2=N\CC2CCCCC2)cc1	100	2	2		
c1ccc(Nc2cc3nc4ccccc4n(-c4ccccc4)c-3c/c2=N\CCCN2CCCCC2)cc1	1	0.3	0.3		
CCN(CC)CC/N=c1\cc2n(-c3ccc(Cl)cc3)c3ccccc3nc-2cc1Nc1ccc(Cl)cc1	12	0.6	0.6		
CC/N=c1\cc2n(-c3ccccc3)c3ccccc3nc-2cc1Nc1ccccc1	20	3	3		
NCCCCC/N=c1\cc2n(-c3ccc(Cl)cc3)c3ccccc3nc-2cc1Nc1ccc(Cl)cc1	0.5	0.2	0.3		
CCN(CC)CC/N=c1\cc2n(-c3ccccc3)c3ccccc3nc-2cc1Nc1ccccc1	6	0.6	0.8		
c1ccc(Nc2cc3nc4ccccc4n(-c4ccccc4)c-3c/c2=N\CC2CCNCC2)cc1	0.6	0.3	0.3		
OCC/N=c1\cc2n(-c3ccccc3)c3ccccc3nc-2cc1Nc1ccccc1	20	3	5		
c1ccc(Nc2cc3nc4ccccc4n(-c4ccccc4)c-3c/c2=N\CCN2CCOCC2)cc1	10	2	2		
Cc1ccc(Nc2cc3nc4ccccc4n(-c4ccc(C)cc4)c-3c/c2=N\CCO)cc1	12	4	8		
OCCC/N=c1\cc2n(-c3ccc(Cl)cc3)c3ccccc3nc-2cc1Nc1ccc(Cl)cc1	10	2	2		
CCN1CCCC(/N=c2\cc3n(-c4ccc(Cl)cc4)c4ccccc4nc-3cc2Nc2ccc(Cl)cc2)C1 (centres undefined)	8	0.5	0.5		
CCOc1ccc(Nc2cc3nc4ccccc4n(-c4ccc(OCC)cc4)c-3cc2=N)cc1		6		100	50
c1ccc(Nc2cc3nc4ccccc4n(-c4ccccc4)c-3c/c2=N\CCN2CCCCC2)cc1	2	0.4	0.4		
CCN1CCCC1C/N=c1\cc2n(-c3ccccc3)c3ccccc3nc-2cc1Nc1ccccc1 (centres undefined)	6	0.5	0.4		
Cc1ccc(Nc2cc3nc4ccccc4n(-c4ccc(C)cc4)c-3c/c2=N\C2CCCCC2)cc1	100	8	8		
Clc1ccc(Nc2cc3nc4ccccc4n(-c4ccc(Cl)cc4)c-3c/c2=N\C2CCCC2)cc1	20	3	3		
NCCCCCC/N=c1\cc2n(-c3ccc(Cl)cc3)c3ccccc3nc-2cc1Nc1ccc(Cl)cc1	2	0.3	0.8		
Clc1ccc2c(c1)nc1cc(Nc3ccccc3)/c(=N/CCN3CCOCC3)cc-1n2-c1ccccc1	50	1	1.5		
CCN(CC)CC/N=c1\cc2n(-c3ccccc3)c3ccc(Cl)cc3nc-2cc1Nc1ccccc1	30	1	2		
CN1CCN(CCC/N=c2\cc3n(-c4ccc(Cl)cc4)c4ccccc4nc-3cc2Nc2ccc(Cl)cc2)CC1	1	0.3	0.3		
